From ChEMBL document CHEMBL1134641, “Progress toward the development of a safe and effective agent for treating reentrant cardiac arrhythmias: synthesis and evaluation of ibutilide analogues with enhanced metabolic stability and diminished proarrhythmic potential” (2001)

Experiments:
Homo sapiens = species on record: Homo sapiens; assay: Metabolic stability in relative to 31E observed on incubation with human liver microsomes; type: functional; settings: Microsome
Procedure, shortened: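 Pooled human liver microsomes, 1 mg protein/mL, in 50 mM potassium phosphate pH 7.4. Substrate at 0.4-0.5 µM final; preincubated at 37 °C, then started with an NADPH-generating system (isocitrate/isocitrate dehydrogenase). Aliquots taken up to 20 min and quenched in acetonitrile. Remaining substrate measured by reversed-phase HPLC with fluorescence detection. Log-concentration vs time slope taken; ratio reported as reference slope/test slope; values >20 treated as stable. Three experiments.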

Oryctolagus cuniculus [1] = species on record: Oryctolagus cuniculus; assay: Mean dose of test compound at which a statistically significant increase was first observed and the dose for the maximum increase in QTc interval in rabbits; type: functional
Procedure, shortened: (§1)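 Male New Zealand white rabbits (2.5-3.5 kg), anesthetized and instrumented. Methoxamine infused at 10 µg/kg/min; methoxamine baseline taken after 15 min. Compound, dissolved in 0.1 M fumaric acid in absolute EtOH and diluted with saline, given as a continuous iv infusion of 5 mg/kg over 30 min. QTc (QT/√RR) and MAPD90 followed over time; cumulative mg/kg dose recorded at first significant rise (one-way ANOVA, p≤0.05) and at maximum rise.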

Oryctolagus cuniculus [2] = species on record: Oryctolagus cuniculus; assay: Mean dose at which EADs (early after depolarizations) began to develop in rabbits; type: functional
Procedure, shortened: (§2)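 Male New Zealand white rabbits (2.5-3.5 kg), anesthetized and instrumented. Methoxamine infused at 10 µg/kg/min; baseline taken after 15 min. Compound in 0.1 M fumaric acid/EtOH diluted with saline, infused IV at 5 mg/kg over 30 min. Readouts: QTc and MAPD90 maxima vs methoxamine baseline, with accumulated dose, and dose at EAD or PVT onset. ANOVA, p ≤ 0.05.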

Oryctolagus cuniculus [3] = species on record: Oryctolagus cuniculus; assay: Mean dose at which PVTs (Polymorphic ventricular tachyarrhythmias) were observed in rabbits; type: functional, Cardiac ventricle; procedure, shortened: as §2
Oryctolagus cuniculus [4] = species on record: Oryctolagus cuniculus; assay: Maximum increase in the ventricular monophasic action potential duration at 90% repolarization from the methoxamine infusion baseline in rabbits; type: functional, Cardiac ventricle; procedure, shortened: as §2
Oryctolagus cuniculus [5] = assay: In vivo evaluation of potential efficacy observed as the maximum increase in QTc interval from the methoxamine infusion baseline in rabbits; type: functional; procedure, shortened: as §2
Oryctolagus cuniculus [6] = species on record: Oryctolagus cuniculus; assay: Mean dose of test compound at which a statistically significant increase was first observed and the dose for the maximum increase in MAPD90 in rabbits; type: functional; procedure, shortened: as §2
Oryctolagus cuniculus [7] = species on record: Oryctolagus cuniculus; assay: Mean dose of test compound at which a statistically significant increase was first observed and the dose for the maximum increase in MAPD90 in rabbits (0.5-2.0); type: functional; procedure, shortened: as §1
Oryctolagus cuniculus [8] = species on record: Oryctolagus cuniculus; assay: Mean dose of test compound at which a statistically significant increase was first observed and the dose for the maximum increase in QTc interval in rabbits (0.25-5.0); type: functional; procedure, shortened: as §1
Oryctolagus cuniculus [9] = species on record: Oryctolagus cuniculus; assay: Mean dose of test compound at which a statistically significant increase was first observed and the dose for the maximum increase in MAPD90 in rabbits (0.5-1.0); type: functional; procedure, shortened: as §1
Oryctolagus cuniculus [10] = species on record: Oryctolagus cuniculus; assay: Mean dose of test compound at which a statistically significant increase was first observed and the dose for the maximum increase in MAPD90 in rabbits (0.1-5.0); type: functional; procedure, shortened: as §2
Oryctolagus cuniculus [11] = species on record: Oryctolagus cuniculus; assay: Mean dose of test compound at which a statistically significant increase was first observed and the dose for the maximum increase in QTc interval in rabbits (0.1-1.0); type: functional; procedure, shortened: as §1
Oryctolagus cuniculus [12] = species on record: Oryctolagus cuniculus; assay: Mean dose of test compound at which a statistically significant increase was first observed and the dose for the maximum increase in MAPD90 in rabbits (0.25-5.0); type: functional; procedure, shortened: as §1
Oryctolagus cuniculus [13] = species on record: Oryctolagus cuniculus; assay: Mean dose of test compound at which a statistically significant increase was first observed and the dose for the maximum increase in MAPD90 in rabbits (0.1-0.25); type: functional; procedure, shortened: as §2
Oryctolagus cuniculus [14] = species on record: Oryctolagus cuniculus; assay: Mean dose of test compound at which a statistically significant increase was first observed and the dose for the maximum increase in QTc interval in rabbits (0.1-0.25); type: functional; procedure, shortened: as §1
Oryctolagus cuniculus [15] = species on record: Oryctolagus cuniculus; assay: Mean dose of test compound at which a statistically significant increase was first observed and the dose for the maximum increase in MAPD90 in rabbits (0.25-0.5); type: functional; procedure, shortened: as §2
Oryctolagus cuniculus [16] = species on record: Oryctolagus cuniculus; assay: Mean dose of test compound at which a statistically significant increase was first observed and the dose for the maximum increase in QTc interval in rabbits (0.1-0.5); type: functional; procedure, shortened: as §1
Oryctolagus cuniculus [17] = species on record: Oryctolagus cuniculus; assay: Mean dose of test compound at which a statistically significant increase was first observed and the dose for the maximum increase in MAPD90 in rabbits (0.1-2.0); type: functional; procedure, shortened: as §2
Oryctolagus cuniculus [18] = species on record: Oryctolagus cuniculus; assay: Mean dose of test compound at which a statistically significant increase was first observed and the dose for the maximum increase in MAPD90 in rabbits (0.25-1.0); type: functional; procedure, shortened: as §1
Oryctolagus cuniculus [19] = species on record: Oryctolagus cuniculus; assay: Mean dose of test compound at which a statistically significant increase was first observed and the dose for the maximum increase in MAPD90 in rabbits (0.1-0.5); type: functional; procedure, shortened: as §2
Oryctolagus cuniculus [20] = species on record: Oryctolagus cuniculus; assay: Mean dose of test compound at which a statistically significant increase was first observed and the dose for the maximum increase in QTc interval in rabbits (0.2-1.0); type: functional; procedure, shortened: as §1
Oryctolagus cuniculus [21] = species on record: Oryctolagus cuniculus; assay: Mean dose of test compound at which a statistically significant increase was first observed and the dose for the maximum increase in MAPD90 in rabbits (0.25-2.0); type: functional; procedure, shortened: as §1
Oryctolagus cuniculus [22] = species on record: Oryctolagus cuniculus; assay: Mean dose of test compound at which a statistically significant increase was first observed and the dose for the maximum increase in MAPD90 in rabbits (0.1-1.0); type: functional; procedure, shortened: as §2

Compound	Metabolic stability relative to 31E (Homo sapiens)	Dose (Oryctolagus cuniculus [1])	Dose (Oryctolagus cuniculus [2])	Dose (Oryctolagus cuniculus [3])	MAPD90 (Oryctolagus cuniculus [4])	QTc interval (Oryctolagus cuniculus [5])	other results
CCN(CCCCCC(C)F)CCCC(O)c1ccc(NS(C)(=O)=O)cc1.O=C(O)/C=C/C(=O)O (configuration not stated)	1300%	0.25 mg/kg	0.3 mg/kg	0.2 mg/kg	143 ms	166 ms	Dose (Oryctolagus cuniculus [6]): 0.25 mg/kg
CCN(CC/C=C/c1ccc(NS(C)(=O)=O)cc1)CCCCCC(C)F (configuration not stated)	300%	2 mg/kg	0.3 mg/kg	1.5 mg/kg	133 ms	75 ms	Dose (Oryctolagus cuniculus [7]): 2 mg/kg
CCN(CCCCCC(C)F)CCCCc1ccc(NS(C)(=O)=O)cc1 (configuration not stated)	300%	–	0.2 mg/kg	1.1 mg/kg	56 ms	94 ms	Dose (Oryctolagus cuniculus [8]): 0.5 mg/kg; Dose (Oryctolagus cuniculus [9]): 1 mg/kg
CCN(CCCCCC(C)(C)F)CCC[C@H](O)c1ccc(NS(C)(=O)=O)cc1 [TRECETILIDE]	–	–	–	–	69 ms	83 ms	Dose (Oryctolagus cuniculus [10]): 5 mg/kg; Dose (Oryctolagus cuniculus [11]): 1 mg/kg
CCCCCCCN(CC)CCC[C@H](O)c1ccc(NS(C)(=O)=O)cc1	–	0.25 mg/kg	1.6 mg/kg	0.2 mg/kg	105 ms	145 ms	Dose (Oryctolagus cuniculus [12]): 5 mg/kg
CCN(CCCCCC(C)(F)F)CCC[C@H](O)c1ccc(NS(C)(=O)=O)cc1	–	–	0.3 mg/kg	0.3 mg/kg	92 ms	106 ms	Dose (Oryctolagus cuniculus [13]): 0.25 mg/kg; Dose (Oryctolagus cuniculus [11]): 1 mg/kg
CCN(CCCCCC(C)(C)F)CCC[C@H](O)c1ccc(NS(C)(=O)=O)cc1	> 2000%	–	–	–	–	–	–
CCN(CCCCCC(F)F)CCC[C@H](O)c1ccc(NS(C)(=O)=O)cc1	–	–	0.2 mg/kg	0.3 mg/kg	123 ms	154 ms	Dose (Oryctolagus cuniculus [14]): 0.25 mg/kg; Dose (Oryctolagus cuniculus [15]): 0.5 mg/kg
CCCCCCCN(CC)CCCC(O)c1ccc(NS(C)(=O)=O)cc1 (configuration not stated) [IBUTILIDE]	–	–	1.7 mg/kg	1 mg/kg	65 ms	85 ms	Dose (Oryctolagus cuniculus [8]): 5 mg/kg; Dose (Oryctolagus cuniculus [9]): 1 mg/kg
CCN(CCCCCC(C)(C)F)CCCCc1ccc(NS(C)(=O)=O)cc1	300%	–	–	–	90 ms	105 ms	Dose (Oryctolagus cuniculus [8]): 5 mg/kg; Dose (Oryctolagus cuniculus [12]): 5 mg/kg
CCN(CCCCCC(F)F)CCCC(O)c1ccc(NS(C)(=O)=O)cc1 (configuration not stated)	> 2000%	–	–	–	–	–	–
CCN(CCCCCCCF)CCCCc1ccc(NS(C)(=O)=O)cc1	100%	–	1 mg/kg	0.1 mg/kg	52 ms	96 ms	Dose (Oryctolagus cuniculus [16]): 0.5 mg/kg; Dose (Oryctolagus cuniculus [17]): 2 mg/kg
CCN(CCCCCCCF)CCC[C@H](O)c1ccc(NS(C)(=O)=O)cc1	400%	–	0.25 mg/kg	0.9 mg/kg	76 ms	105 ms	Dose (Oryctolagus cuniculus [14]): 0.25 mg/kg; Dose (Oryctolagus cuniculus [10]): 5 mg/kg
CCCCCCCN(CC)CCC[C@@H](O)c1ccc(NS(C)(=O)=O)cc1	100%	0.25 mg/kg	0.2 mg/kg	0.3 mg/kg	69 ms	112 ms	Dose (Oryctolagus cuniculus [18]): 1 mg/kg
CCN(CCCCCC(C)(F)F)CCCC(O)c1ccc(NS(C)(=O)=O)cc1 (configuration not stated)	–	0.25 mg/kg	0.4 mg/kg	0.7 mg/kg	118 ms	96 ms	Dose (Oryctolagus cuniculus [18]): 1 mg/kg
CCN(CCCCCCC(F)F)CCC[C@H](O)c1ccc(NS(C)(=O)=O)cc1	–	–	0.5 mg/kg	0.25 mg/kg	58 ms	118 ms	Dose (Oryctolagus cuniculus [14]): 0.25 mg/kg; Dose (Oryctolagus cuniculus [19]): 0.5 mg/kg
CCN(CCCCCC(C)(C)F)CCC[C@@H](O)c1ccc(NS(C)(=O)=O)cc1	–	–	0.5 mg/kg	0.27 mg/kg	59 ms	92 ms	Dose (Oryctolagus cuniculus [14]): 0.25 mg/kg; Dose (Oryctolagus cuniculus [13]): 0.25 mg/kg
CCN(CCCCCC(C)(C)F)CCCC(O)c1ccc(NS(C)(=O)=O)cc1 (configuration not stated)	> 2000%	0.25 mg/kg	0.9 mg/kg	0.25 mg/kg	96 ms	136 ms	Dose (Oryctolagus cuniculus [9]): 1 mg/kg
CCN(CCCCC(C)(C)F)CCCC(O)c1ccc(NS(C)(=O)=O)cc1 (configuration not stated)	–	–	1.4 mg/kg	3.6 mg/kg	178 ms	174 ms	Dose (Oryctolagus cuniculus [20]): 1 mg/kg; Dose (Oryctolagus cuniculus [21]): 2 mg/kg
CCN(CCCCCC(C)F)CCC[C@H](O)c1ccc(NS(C)(=O)=O)cc1 (some centres not stated)	> 2000%	–	0.2 mg/kg	0.4 mg/kg	90 ms	130 ms	Dose (Oryctolagus cuniculus [14]): 0.25 mg/kg; Dose (Oryctolagus cuniculus [22]): 1 mg/kg
CCN(CCCCCCC(F)F)CCCC(O)c1ccc(NS(C)(=O)=O)cc1 (configuration not stated)	> 2000%	0.25 mg/kg	0.3 mg/kg	0.3 mg/kg	48 ms	71 ms	Dose (Oryctolagus cuniculus [6]): 0.25 mg/kg
